Published values collected from several papers.
Protocols differ between the studies behind these lines.
Target: Tyrosine-protein kinase ITK/TSK (ITK, Homo sapiens, UniProt Q08881)
Sequence (Q08881 1-620, as in one of the studies): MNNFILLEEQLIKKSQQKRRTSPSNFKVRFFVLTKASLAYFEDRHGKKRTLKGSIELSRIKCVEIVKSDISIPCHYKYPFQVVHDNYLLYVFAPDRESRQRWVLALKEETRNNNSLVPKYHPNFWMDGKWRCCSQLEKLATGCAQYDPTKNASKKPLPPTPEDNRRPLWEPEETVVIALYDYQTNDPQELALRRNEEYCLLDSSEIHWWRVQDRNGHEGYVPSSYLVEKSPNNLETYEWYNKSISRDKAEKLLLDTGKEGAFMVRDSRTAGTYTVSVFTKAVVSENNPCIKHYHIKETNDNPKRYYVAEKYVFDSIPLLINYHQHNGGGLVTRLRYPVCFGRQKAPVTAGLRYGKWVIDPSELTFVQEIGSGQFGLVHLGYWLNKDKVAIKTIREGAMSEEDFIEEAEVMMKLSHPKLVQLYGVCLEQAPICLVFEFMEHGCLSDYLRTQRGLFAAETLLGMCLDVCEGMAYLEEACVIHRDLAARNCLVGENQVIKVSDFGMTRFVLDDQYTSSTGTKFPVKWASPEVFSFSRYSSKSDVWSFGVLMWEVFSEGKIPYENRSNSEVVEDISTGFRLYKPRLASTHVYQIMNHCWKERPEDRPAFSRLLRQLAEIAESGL

Compound | effect on | action | technique | tested at | measurement | value
CCCS(=O)(=O)Nc1ccc(F)c(C(=O)c2c[nH]c3ncc(-c4ccc(Cl)cc4)cc23)c1F | enzyme activity | inhibitor |  | 1 µM | inhibition | < 10%
Cc1ccc(Nc2nccc(N(C)c3ccc4c(C)n(C)nc4c3)n2)cc1S(N)(=O)=O | cell-free assay |  |  | 0.5 µM | remaining signal | 115%
CNC(=O)c1cc(Oc2ccc(NC(=O)Nc3ccc(Cl)c(C(F)(F)F)c3)cc2)ccn1 | enzyme activity | inhibitor |  | 10 µM | inhibition | 32%
CC(=O)N1CCC(c2ccc(C(=O)NC(=N)N)cc2C(F)(F)F)CC1 | cell-free assay |  | competition with immobilised ligand | 1 µM | remaining binding | 100%
Cc1sc(C(=O)NC2COC2)cc1-n1cc(NC(=O)Nc2c(F)cccc2Cl)cn1 | enzyme activity | inhibitor |  | 10 µM | remaining activity | 94.4%
COc1cccc(CNC(=O)c2nc3scc(COCc4ccc(C(=O)O)cc4)c3c(=O)[nH]2)c1 | cell-free assay |  | competition with immobilised ligand | 1 µM | remaining binding | 86.8%
COc1cc2nccc(Oc3ccc(NC(=S)NC(=O)c4ccccc4C)cc3)c2cc1OC | enzyme activity | inhibitor |  | 0.5 µM | remaining activity | 80.6%
Cc1cnc(NC2CCOCC2)nc1-n1cnc(C(=O)NC(CN)c2cc(F)cc(Cl)c2)c1 (stereo not shown) | enzyme activity | inhibitor | radiometric | 1 µM | remaining activity | 92%
O=c1cc(-c2cccc3c2Sc2ccccc2S3)oc(N2CCOCC2)c1 | enzyme activity | inhibitor |  | 0.5 µM | remaining activity | 96.6%
COc1cc2ncnc(Nc3ccc(Oc4ccccc4)cc3C)c2cc1OC | enzyme activity | inhibitor |  | 1 µM | inhibition | 3%
COc1cc2c(N3CCN(C(=O)Nc4ccc(OC(C)C)cc4)CC3)ncnc2cc1OCCCN1CCCCC1 | cell-free assay |  |  | 0.5 µM | remaining signal | 99%
O=C(NC[C@@H]1[C@H]2CN(C(=O)OCc3cc(C(F)(F)F)cc(C(F)(F)F)c3)C[C@@H]12)c1ccc2[nH]nnc2c1 | cell-free assay |  | competition with immobilised ligand | 1 µM | remaining binding | 100%
CN(C)C1CCN(CC#Cc2nn(C3CCCC3)c3nc(NCc4ccccc4)ncc23)C1 (stereo not shown) | enzyme activity | inhibitor | FRET | 10 µM | inhibition | 15%
CO[C@@H](C)c1c(Nc2ccc([C@H](N(C)C(=O)C3CCS(=O)(=O)CC3)C(F)(F)F)cc2)cnc2cc(Cl)nn12 | cell-free assay |  | competition with immobilised ligand | 1 µM | remaining binding | 88%
COc1ccc(C(=O)Nc2sc3c(c2C(N)=O)CCCC3)cc1OC | enzyme activity | inhibitor |  | 0.5 µM | remaining activity | 99.6%
CCN(CC)CCNC(=O)c1c(C)[nH]c(/C=C2\C(=O)Nc3ccc(F)cc32)c1C | enzyme activity | inhibitor |  | 10 µM | inhibition | 93%
CCC(=O)N[C@H]1CC[C@@H](C(=O)N(C)c2ccc(-c3nc4ccccc4o3)cc2)C1 | cell-free assay |  | competition with immobilised ligand | 1 µM | remaining binding | 100%
COc1cc(C)c(Sc2cnc(NC(=O)c3ccc(N4CCN(CCCCCCCNC(=O)COc5cccc6c5C(=O)N(C5CCC(=O)NC5=O)C6=O)CC4)cc3)s2)cc1C(=O)N1CCN(C(C)=O)CC1 (stereo not shown) | binding |  |  | 1 µM | inhibition | > 90%
CNCc1ccccc1-c1csc([C@H](C)Nc2nc(C)nc3cc(OC)c(OC)cc23)c1 | cell-free assay |  | competition with immobilised ligand | 1 µM | remaining binding | 100%
CCN(CC)CCNC(=O)c1c(C)[nH]c(/C=C2\C(=O)Nc3ccc(Cl)cc32)c1C | enzyme activity | inhibitor |  | 0.5 µM | remaining activity | 30%
O=C(Nc1cccnn1)N1CCC(=Cc2cccc(Oc3ccc(C(F)(F)F)cn3)c2)CC1 | cell-free assay |  | competition with immobilised ligand | 1 µM | remaining binding | 100%
CC(C)(C)c1nc(-c2cccc(NS(=O)(=O)c3c(F)cccc3F)c2F)c(-c2ccnc(N)n2)s1 | enzyme activity | inhibitor | radiometric | 1 µM | remaining activity | 109%
CCCOc1ccc([C@H]2[C@H](C(=O)O)[C@@H](c3ccc4c(c3)OCO4)CN2CC(=O)Nc2c(CC)cccc2CC)cc1 | cell-free assay |  | competition with immobilised ligand | 1 µM | remaining binding | 96%
O=C(Nc1cnn(-c2csc(C(=O)NC3COC3)c2)c1)Nc1c(F)cccc1Cl | enzyme activity | inhibitor |  | 5 µM | remaining activity | 92.8%
Cc1cc(NC(=O)c2cccc3cc(-c4cccc5[nH]nc(N)c45)ccc23)ccc1F | enzyme activity | inhibitor |  | 0.1 µM | activity vs control | 104%
Cc1ccc(NC(=O)c2ccc(C)c(C(F)(F)F)c2)cc1C#Cc1nn(C2CCC(O)CC2)c2ncnc(N)c12 (stereo not shown) | cell-free assay |  |  | 10 µM | remaining signal | 102%
Nc1ncnc2occ(-c3ccc(NC(=O)Nc4cc(C(F)(F)F)ccc4F)cc3)c12 | cell-free assay |  |  | 20 µM | remaining signal | 12%
CC(C)(O)[C@H]1CC[C@H](Nc2ccc3ncc(-c4cccc(C(F)(F)F)c4)n3n2)CC1 | enzyme activity | inhibitor |  | 1 µM | remaining activity | 88.8%
